Measured values as given in ChEMBL document CHEMBL3124871, “Synthesis and pharmacological characterization of 1-benzyl-4-aminoindole-based thyroid hormone receptor β agonists” (Bioorg Med Chem, 2014).

Key:
[1] = species: Homo sapiens; assay: Reduction in LDL-cholesterol in healthy human at 100 ug qd for 1 week; assay type: functional; parameters: scale not given: the % may be the effect or the level left
[2] = molecular target: T1, Thyroid hormone receptor beta (Homo sapiens, UniProt P10828); assay: Displacement of [125I]-Triiodothyronine from human recombinant TRbeta1 ligand binding domain after 2 to 3 hrs by beta counting
T1 sequence (P10828 whole entry): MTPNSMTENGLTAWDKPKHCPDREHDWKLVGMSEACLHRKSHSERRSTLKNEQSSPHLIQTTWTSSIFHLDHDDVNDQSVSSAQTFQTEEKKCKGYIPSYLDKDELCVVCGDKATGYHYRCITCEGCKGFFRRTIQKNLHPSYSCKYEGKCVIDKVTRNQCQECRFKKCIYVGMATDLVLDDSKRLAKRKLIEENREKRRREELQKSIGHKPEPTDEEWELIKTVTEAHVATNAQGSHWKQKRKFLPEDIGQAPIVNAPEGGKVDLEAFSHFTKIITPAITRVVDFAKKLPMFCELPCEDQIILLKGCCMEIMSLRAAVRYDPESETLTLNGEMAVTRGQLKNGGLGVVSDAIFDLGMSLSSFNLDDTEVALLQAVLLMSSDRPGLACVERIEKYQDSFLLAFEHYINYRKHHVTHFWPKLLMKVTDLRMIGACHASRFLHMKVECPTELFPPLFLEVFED

[3] = molecular target: T2, Thyroid hormone receptor alpha (Homo sapiens, UniProt P10827); assay: Displacement of [125I]-Triiodothyronine from human recombinant TRalpha1 ligand binding domain after 2 to 3 hrs by beta counting
T2 sequence (P10827 whole entry): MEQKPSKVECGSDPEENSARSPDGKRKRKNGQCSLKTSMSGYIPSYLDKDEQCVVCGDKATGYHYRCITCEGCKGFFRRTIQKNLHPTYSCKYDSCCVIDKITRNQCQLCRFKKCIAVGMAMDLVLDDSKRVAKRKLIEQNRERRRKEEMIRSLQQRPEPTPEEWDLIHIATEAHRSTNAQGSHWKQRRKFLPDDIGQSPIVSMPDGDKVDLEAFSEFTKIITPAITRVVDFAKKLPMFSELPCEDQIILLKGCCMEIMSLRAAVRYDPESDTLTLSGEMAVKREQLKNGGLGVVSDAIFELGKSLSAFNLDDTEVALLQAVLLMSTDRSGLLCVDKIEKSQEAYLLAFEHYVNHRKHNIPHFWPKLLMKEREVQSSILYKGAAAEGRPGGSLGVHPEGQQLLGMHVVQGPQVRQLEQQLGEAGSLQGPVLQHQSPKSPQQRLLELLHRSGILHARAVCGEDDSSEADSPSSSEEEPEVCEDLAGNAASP

[4] = tested on: CV-1; assay: Selectivity ratio of EC50 for human recombinant transfected in CV-1 cells to EC50 for human recombinant TRbeta1 transfected in CV-1 cells; assay type: cell-based
Procedure, shortened: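 CV-1 monkey kidney cells grown in DMEM with 10% FBS for 24 h at 37 °C and 5% CO2. Transfected (FuGENE) with hTRα1 or hTRβ1 plus a SEAP reporter for 24 h, then exposed to T3 or test compound for 8-10 h. SEAP was read as A405 of p-nitrophenol (pH 9.8, 30 min, RT). EC50 was set against T3 max = 100%; mean of four experiments; α/β ratio of EC50s.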

[5] = molecular target: T1, Thyroid hormone receptor beta; assay: Agonist activity at human recombinant TRbeta1 transfected in CV-1 cells after 8 to 10 hrs by alkaline phosphatase reporter gene assay; assay type: cell-based
[6] = molecular target: T2, Thyroid hormone receptor alpha; assay: Agonist activity at human recombinant TRalpha1 transfected in CV-1 cells after 8 to 10 hrs by alkaline phosphatase reporter gene assay; assay type: cell-based
[7] = tested on: Rattus norvegicus; assay: Toxicity in cholesterol-fed Sprague-Dawley rat assessed as TSH level at 50 ug/kg/day, po qd for 1 week measured 3 to 6 hrs post last dose (reference value: 62 +/- 7 ng/dl); assay type: organism-based; conditions: in vivo, 0.05 mg/kg
[8] = tested on: Rattus norvegicus; assay: Toxicity in cholesterol-fed Sprague-Dawley rat assessed as total T4 level at 50 ug/kg/day, po qd for 1 week measured 3 to 6 hrs post last dose (reference value: 3.8 +/- 0.9 ug/dl); assay type: organism-based; conditions: in vivo, 0.05 mg/kg
[9] = tested on: Rattus norvegicus; assay: Toxicity in cholesterol-fed Sprague-Dawley rat assessed as TSH level at 50 ug/kg/day, po qd for 1 week measured 3 to 6 hrs post last dose (reference value: 3.0 +/- 1.0 uIU/ml); assay type: organism-based; conditions: in vivo, 0.05 mg/kg
[10] = tested on: Rattus norvegicus; assay: Toxicity in cholesterol-fed Sprague-Dawley rat assessed as heart weight at 50 ug/kg/day, po qd for 1 week measured 3 to 6 hrs post last dose (reference value: 1.14 +/- 0.12 g); assay type: organism-based; conditions: in vivo, 0.05 mg/kg
[11] = tested on: Rattus norvegicus; assay: Toxicity in cholesterol-fed Sprague-Dawley rat assessed as heart rate at 50 ug/kg/day, po qd for 1 week measured 3 to 6 hrs post last dose (reference value: 383.0 +/- 26.7 bpm); assay type: organism-based; conditions: in vivo, 0.05 mg/kg
[12] = tested on: Rattus norvegicus; assay: Reduction in plasma triglyceride level in cholesterol-fed Sprague-Dawley rat at 50 ug/kg/day, po qd for 1 week measured 3 to 6 hrs post last dose (reference value: 62 +/- 25 mg/dl); assay type: functional
[13] = tested on: Rattus norvegicus; assay: Reduction in plasma HDL-cholesterol in cholesterol-fed Sprague-Dawley rat at 50 ug/kg/day, po qd for 1 week measured 3 to 6 hrs post last dose (reference value: 22 +/- 6 mg/dl); assay type: functional
[14] = tested on: Rattus norvegicus; assay: Reduction in plasma free cholesterol in cholesterol-fed Sprague-Dawley rat at 50 ug/kg/day, po qd for 1 week measured 3 to 6 hrs post last dose (reference value: 36 +/- 9 mg/dl); assay type: functional
[15] = tested on: Rattus norvegicus; assay: Reduction in plasma LDL-cholesterol in cholesterol-fed Sprague-Dawley rat at 50 ug/kg/day, po qd for 1 week measured 3 to 6 hrs post last dose (reference value: 51 +/- 15 mg/dl); assay type: functional
[16] = tested on: Rattus norvegicus; assay: Reduction in plasma total cholesterol in cholesterol-fed Sprague-Dawley rat at 50 ug/kg/day, po qd for 1 week measured 3 to 6 hrs post last dose (reference value: 190 +/- 49 mg/dl); assay type: functional
[17] = tested on: Rattus norvegicus; assay: Toxicity in cholesterol-fed Sprague-Dawley rat assessed as total T4 level at 30 mg/kg/day, po qd for 1 week measured 3 to 6 hrs post last dose (reference value: 3.8 +/- 0.9 ug/dl); assay type: organism-based; parameters: route oral; conditions: in vivo
[18] = tested on: Rattus norvegicus; assay: Toxicity in cholesterol-fed Sprague-Dawley rat assessed as TSH level at 30 mg/kg/day, po qd for 1 week measured 3 to 6 hrs post last dose (reference value: 3.0 +/- 1.0 uIU/ml); assay type: organism-based; parameters: route oral; conditions: in vivo
[19] = tested on: Rattus norvegicus; assay: Toxicity in cholesterol-fed Sprague-Dawley rat assessed as heart weight at 30 mg/kg/day, po qd for 1 week measured 3 to 6 hrs post last dose (reference value: 1.14 +/- 0.12 g); assay type: organism-based; parameters: route oral; conditions: in vivo
[20] = tested on: Rattus norvegicus; assay: Toxicity in cholesterol-fed Sprague-Dawley rat assessed as heart rate at 30 mg/kg/day, po qd for 1 week measured 3 to 6 hrs post last dose (reference value: 383.0 +/- 26.7 bpm); assay type: organism-based; parameters: route oral; conditions: in vivo
[21] = tested on: Rattus norvegicus; assay: Toxicity in cholesterol-fed Sprague-Dawley rat assessed as total T4 level at 150 mg/kg/day, po qd for 1 week measured 3 to 6 hrs post last dose (reference value: 3.8 +/- 0.9 ug/dl); assay type: organism-based; parameters: route oral; conditions: in vivo
[22] = tested on: Rattus norvegicus; assay: Toxicity in cholesterol-fed Sprague-Dawley rat assessed as TSH level at 150 mg/kg/day, po qd for 1 week measured 3 to 6 hrs post last dose (reference value: 3.0 +/- 1.0 uIU/ml); assay type: organism-based; parameters: route oral; conditions: in vivo
[23] = tested on: Rattus norvegicus; assay: Toxicity in cholesterol-fed Sprague-Dawley rat assessed as heart weight at 150 mg/kg/day, po qd for 1 week measured 3 to 6 hrs post last dose (reference value: 1.14 +/- 0.12 g); assay type: organism-based; parameters: route oral; conditions: in vivo
[24] = tested on: Rattus norvegicus; assay: Toxicity in cholesterol-fed Sprague-Dawley rat assessed as heart rate at 150 mg/kg/day, po qd for 1 week measured 3 to 6 hrs post last dose (reference value: 383.0 +/- 26.7 bpm); assay type: organism-based; parameters: route oral; conditions: in vivo
[25] = tested on: Rattus norvegicus; assay: Reduction in plasma triglyceride level in cholesterol-fed Sprague-Dawley rat at 30 mg/kg/day, po qd for 1 week measured 3 to 6 hrs post last dose (reference value: 62 +/- 25 mg/dl); assay type: functional
[26] = tested on: Rattus norvegicus; assay: Reduction in plasma HDL-cholesterol in cholesterol-fed Sprague-Dawley rat at 30 mg/kg/day, po qd for 1 week measured 3 to 6 hrs post last dose (reference value: 22 +/- 6 mg/dl); assay type: functional
[27] = tested on: Rattus norvegicus; assay: Reduction in plasma free cholesterol in cholesterol-fed Sprague-Dawley rat at 30 mg/kg/day, po qd for 1 week measured 3 to 6 hrs post last dose (reference value: 36 +/- 9 mg/dl); assay type: functional
[28] = tested on: Rattus norvegicus; assay: Reduction in plasma LDL-cholesterol in cholesterol-fed Sprague-Dawley rat at 30 mg/kg/day, po qd for 1 week measured 3 to 6 hrs post last dose (reference value: 51 +/- 15 mg/dl); assay type: functional
[29] = tested on: Rattus norvegicus; assay: Reduction in plasma total cholesterol in cholesterol-fed Sprague-Dawley rat at 30 mg/kg/day, po qd for 1 week measured 3 to 6 hrs post last dose (reference value: 190 +/- 49 mg/dl); assay type: functional
[30] = tested on: HepG2; assay: Selectivity ratio of EC50 for human recombinant transfected in human HepG2 cells to EC50 for human recombinant TRbeta1 transfected in human HepG2; assay type: cell-based
[31] = molecular target: T1, Thyroid hormone receptor beta; assay: Agonist activity at human recombinant TRbeta1 transfected in human HepG2 cells after 8 to 10 hrs by alkaline phosphatase reporter gene assay; assay type: cell-based
[32] = species: Homo sapiens; assay: Reduction in LDL-cholesterol in healthy human at 100 ug qd for 2 weeks; assay type: functional; parameters: scale not given: the % may be the effect or the level left
[33] = species: Homo sapiens; assay: Reduction in triglyceride level in coronary heart disease patient with hyperlipidemia relative to placebo-control; assay type: functional; parameters: scale not given: the % may be the effect or the level left
[34] = species: Homo sapiens; assay: Reduction in cholesterol level in coronary heart disease patient with hyperlipidemia relative to placebo-control; assay type: functional; parameters: scale not given: the % may be the effect or the level left

CC(C)c1cc(Oc2c(Br)cc(NC(=O)CC(=O)O)cc2Br)ccc1O [EPROTIROME]
Activity [1]: 40%

Cc1c(CC(=O)NCC(=O)O)c2ccccc2n1Cc1ccc(O)c(C(C)C)c1
IC50 [2]: 430 nM
IC50 [3]: 8200 nM

Cc1c(CC(=O)O)c2ccccc2n1Cc1ccc(O)c(C(C)C)c1
Ratio EC50 [4]: 3
EC50 [5]: 150 nM
EC50 [6]: 450 nM

Cc1cc2cc(NC(=O)C(=O)O)ccc2n1Cc1ccc(O)c(C(C)C)c1
IC50 [2]: 1500 nM
IC50 [3]: 230 nM

N[C@@H](Cc1cc(I)c(Oc2ccc(O)c(I)c2)c(I)c1)C(=O)O [LIOTHYRONINE]
Activity [7]: 31 ng/dL
Activity [8]: 0.9 µg/dL
Activity [9]: 0.1 uIU/ml
Activity [10]: 1.25 g
Activity [11]: 430 bpm
Activity [12]: 61 mg/dL
Activity [13]: 22 mg/dL
Activity [14]: 22 mg/dL
Activity [15]: 28 mg/dL
Activity [16]: 123 mg/dL

Cc1c(CCCCC(=O)O)c2ccccc2n1Cc1ccc(O)c(C(C)C)c1
Ratio EC50 [4]: 1.6
EC50 [5]: 62 nM
EC50 [6]: 100 nM
IC50 [2]: 1400 nM
IC50 [3]: > 10000 nM

Cc1cc2c(NC(=O)CC(=O)O)cccc2n1Cc1ccc(O)c(C(C)C)c1
Activity [17]: 2.8 µg/dL
Activity [18]: 3.1 uIU/ml
Activity [19]: 1.13 g
Activity [20]: 403.2 bpm
Activity [21]: 1.7 µg/dL
Activity [22]: 0.9 uIU/ml
Activity [23]: 1.24 g
Activity [24]: 415.8 bpm
Activity [25]: 44 mg/dL
Activity [26]: 23 mg/dL
Activity [27]: 19 mg/dL
Activity [28]: 25 mg/dL
Activity [29]: 111 mg/dL
Ratio EC50 [30]: 16
Ratio EC50 [4]: 4.5
EC50 [31]: 220 nM
EC50 [5]: 1700 nM
IC50 [2]: 230 nM
IC50 [3]: 5200 nM

Cc1cc2c(NC(=O)C(=O)O)cccc2n1Cc1ccc(O)c(C(C)C)c1
Ratio EC50 [30]: 1.5
Ratio EC50 [4]: 2.2
EC50 [31]: 110 nM
EC50 [5]: 590 nM

Cc1cc(OCC(=O)O)cc(C)c1Cc1ccc(O)c(C(C)C)c1 [SOBETIROME]
Activity [32]: 41%

Cc1ccc(NC(=O)C(=O)O)c2ccn(Cc3ccc(O)c(C(C)C)c3)c12
Ratio EC50 [30]: 2.5
Ratio EC50 [4]: 1.5
EC50 [31]: 190 nM
EC50 [5]: 500 nM
IC50 [2]: 54 nM
IC50 [3]: 190 nM

CC(C)c1cc(Cn2ccc3c(NC(=O)C(=O)O)cccc32)ccc1O
Ratio EC50 [30]: 2.2
Ratio EC50 [4]: 2.7
EC50 [31]: 550 nM
EC50 [5]: 1900 nM

Cc1c(C(=O)NCC(=O)O)c2ccccc2n1Cc1ccc(O)c(C(C)C)c1
IC50 [2]: 1100 nM
IC50 [3]: > 10000 nM

Cc1c(CCC(=O)O)c2ccccc2n1Cc1ccc(O)c(C(C)C)c1
Ratio EC50 [4]: 1
EC50 [5]: 37 nM
EC50 [6]: 39 nM
IC50 [2]: 760 nM
IC50 [3]: 1300 nM

N[C@H](Cc1cc(I)c(Oc2cc(I)c(O)c(I)c2)c(I)c1)C(=O)[O-].O.[Na+] [DEXTROTHYROXINE SODIUM]
Activity [33]: 15%
Activity [34]: 12%

Cc1c(CCCC(=O)O)c2ccccc2n1Cc1ccc(O)c(C(C)C)c1
Ratio EC50 [4]: 4.8
EC50 [5]: 37 nM
EC50 [6]: 180 nM
IC50 [2]: 290 nM
IC50 [3]: 3400 nM
